# This is a sample that favours compounds with a hit; in the whole collection about 1.3% have one here.
# HKDC1 inhibitor = HKDC1 (human) hexokinase inhibition; Q2TB90; recombinant HKDC1, G6PDH/diaphorase resazurin coupled fluorescence; inhibition, % at 20 µM; actives 0.16% (n = 340,000); AID 493160;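 active = inhibition above about 35% when tested at 20 µM, limit read from the data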;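 also: plate controls were DMSO wells with enzyme for no effect and DMSO wells lacking enzyme for full effect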
# Target sequence (Q2TB90 whole entry, looked up): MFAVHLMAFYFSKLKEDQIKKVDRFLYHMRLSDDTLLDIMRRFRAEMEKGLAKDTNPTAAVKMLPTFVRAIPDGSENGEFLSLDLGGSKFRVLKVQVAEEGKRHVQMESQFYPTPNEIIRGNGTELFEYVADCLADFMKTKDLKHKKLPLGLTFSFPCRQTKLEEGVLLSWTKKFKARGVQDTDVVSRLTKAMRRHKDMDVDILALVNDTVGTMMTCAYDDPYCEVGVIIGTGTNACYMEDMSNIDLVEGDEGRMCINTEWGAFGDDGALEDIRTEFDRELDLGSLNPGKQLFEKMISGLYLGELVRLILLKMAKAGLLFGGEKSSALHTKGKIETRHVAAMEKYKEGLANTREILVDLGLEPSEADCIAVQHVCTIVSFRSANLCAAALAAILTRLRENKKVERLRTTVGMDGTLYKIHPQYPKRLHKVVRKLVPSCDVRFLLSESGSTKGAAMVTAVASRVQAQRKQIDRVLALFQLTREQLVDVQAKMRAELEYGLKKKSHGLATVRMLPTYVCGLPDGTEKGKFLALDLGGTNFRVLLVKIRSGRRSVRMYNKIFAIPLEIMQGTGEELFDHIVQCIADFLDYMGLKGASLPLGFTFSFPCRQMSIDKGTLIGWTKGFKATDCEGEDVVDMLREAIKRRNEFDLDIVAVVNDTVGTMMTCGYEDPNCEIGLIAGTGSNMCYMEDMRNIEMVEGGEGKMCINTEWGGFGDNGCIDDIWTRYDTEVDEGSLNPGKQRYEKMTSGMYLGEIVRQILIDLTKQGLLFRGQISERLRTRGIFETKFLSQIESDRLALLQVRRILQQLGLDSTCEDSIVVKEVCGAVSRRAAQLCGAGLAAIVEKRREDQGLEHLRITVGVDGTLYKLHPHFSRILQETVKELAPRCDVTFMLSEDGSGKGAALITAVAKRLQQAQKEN
#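 Material – in-house recombinant HK5 (HKDC1) enzyme · Quantity – HKDC1 at 5 µg/mL · Buffer or medium – pH 8.0 Tris buffer with 10 mM MgCl2 · Reagent – glucose with 1 mM ATP · Dosing – single 20 µM dose · Times – reaction time 90 min, room temperature, protected from light · Technique – resorufin fluorescence at 613 nm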
# Diaph inh CS = counter-screen for diaphorase-based assays: diaphorase inhibitors and chemical oxidizers | diaphorase resazurin-to-resorufin fluorescence, NADH, 16 min; bacterial (C. kluyveri) enzyme, not human | inhibition, % at 20 µM | actives 0.69% (n = 190,000) | AID 1217;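 active = primary screen inhibition at 20 µM above a set limit, cut at about 50% in these data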;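 also: plate controls were DMSO with full reaction for no effect and wells lacking NADH for full effect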
#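 Test system: bacterial diaphorase enzyme (C. kluyveri); Quantity: 0.14 U/mL diaphorase, enzyme working solution; Times: reaction incubation of 16 min at room temperature; Measured by: fluorescence of resorufin formed from resazurin, Ex 544/Em 590 nm; Benchmarks: positive control minus NADH, DMSO neutral control.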
# Diaph act CS = diaphorase activation or chemical reduction counter-screen. activation factor at 20 µM. actives 0.005% (n = 190,000). Diaphorase/resazurin coupled assay, resorufin fluorescence, 16 min; active compounds read high; 1 = vehicle wells, 0 = NADH-free wells;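 active = diaphorase activity raised at least twofold by the compound at 20 µM; inactive = activation factor below 2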
#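 Material: Clostridium kluyveri diaphorase, purified enzyme; Quantity: enzyme 0.07 U/mL final; Medium: HEPES pH 7.4 buffer with MgCl2 and Tween 20; Dosing: single compound dose of 20 µM, 1% DMSO final; Schedule: 16 min reaction at room temperature; Measured by: red resorufin fluorescence at 544/590 nm excitation/emission.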
# G6PDH CS = counter-screen for G6PDH assay hits: L. mesenteroides G6PDH inhibition. Purified L. mesenteroides G6PDH, diaphorase/resazurin coupled fluorescence, 45 min. inhibition, % at 5 µM. actives 0.12% (n = 200,000). AID 1020; in the data active = inhibition above about 50%
# PfG6PD inh = PfG6PD (Plasmodium falciparum) enzyme inhibition; inhibition, % at 20 µM; PfGluPho enzyme, NADPH resazurin-diaphorase fluorescence; actives 0.78% (n = 350,000);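 active = inhibition reaching at least a set limit at 20 µM in the primary screen, cut at about 59% in these data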;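 also: 0% = DMSO wells with substrate and 100% = DMSO wells lacking glucose-6-phosphate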
# PfG6PD confirm = PfG6PD inhibition, single-dose confirmed | inhibition, % at 20 µM | shares compounds with PfG6PD inh | actives 34% (n = 2,400) | recombinant PfGluPho, NADPH-diaphorase-resazurin fluorescence;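 active = inhibition of at least 50% at 20 µM in any single replicate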;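 also: 0% = DMSO with substrate and 100% = DMSO lacking glucose-6-phosphate substrate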
# Diaph ctr 10uM = diaphorase inhibition or oxidation at 10 uM NADPH; shares compounds with PfG6PD inh; diaphorase-coupled resazurin reduction, fluorescence, NADPH 10 uM; inhibition, % at 20 µM; actives 39% (n = 820); AID 504862;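 active = average inhibition reaching 50% or more with the compound at 20 µM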;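 also: resorufin red fluorescence formed as diaphorase reduces resazurin using NADPH; 0% = DMSO with enzyme and 100% = DMSO without enzyme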
# Diaph ctr 30uM = counter-screen for P. falciparum G6PD inhibitors: diaphorase inhibitors, oxidizers | shares compounds with PfG6PD inh | Diaphorase/resazurin coupled assay, resorufin fluorescence, 30 uM NADPH | inhibition, % at 20 µM | actives 29% (n = 820) | AID 504863;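 active = inhibition averaging 50% or more, tested at 20 µM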;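 also: 0% = DMSO with enzyme and 100% = DMSO wells lacking diaphorase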
# The depositor's hits bear a star; . = no result given.
SMILES,HKDC1 inhibitor,Diaph inh CS,Diaph act CS,G6PDH CS,PfG6PD inh,PfG6PD confirm,others
Cc1ccc2[nH]c(=O)c(CN(CC3CCCO3)C(=O)c3ccncc3)cc2c1 (centres undefined),-7,15,0.8,-10,-15,.,
COc1ccc2c(c1)[nH]c1c(=O)n(CCN(C)C)cnc12,4,7,0.9,4,-4,.,
CCOC(=O)c1sc(=S)n(-c2ccc(C)cc2)c1N,-5,4,1,10,67*,32,
CSc1ccc(C2Nc3cccc4cccc(c34)N2)cc1,6,.,.,.,64*,7,
COC(=O)c1cc(C)[nH]c2c(C)cc3nc4ccccc4c3c12,3,.,.,.,71*,-12,
COc1cccc(N(C(=O)CCl)C(C(=O)NCCc2ccccc2)c2cccs2)c1 (centres undefined),16,0,1,-8,1,.,
Cc1ccc(NC(=O)CSc2nnc(-c3cccnc3)s2)cc1,-6,-9,1.1,-7,34,.,
CCOC(=O)c1sc(N)c(C(=O)Nc2ccccc2)c1C,-10,19,0.8,8,64*,15,
O=C(N/N=C/c1ccccc1)c1ccc(CN2C(=O)c3cccc4cccc2c34)cc1,-7,20,0.8,-1,-3,.,
COC(=O)CCCC1=CC2=CC(=O)C(C)(OC(=O)c3cccs3)C(=O)C2=CN1Cc1ccccc1 (centres undefined),22,.,.,.,75*,43,
O=C(CN(Cc1ccc2c(c1)OCO2)C(=O)CNC(=O)c1ccco1)NC1CCCCC1,-1,17,0.8,12,-10,.,
CCOc1ccc(C2C3=C(CC(C)(C)CC3=O)N(CCCOC)C3=C2C(=O)CC(C)(C)C3)cc1OC,.,.,.,.,-15,.,
O=C(COC(=O)/C=C/c1ccc(F)cc1)Nc1nnc(-c2ccccc2)o1,-3,.,.,.,-12,.,
C[C@@H]1CN([C@@H](C)CO)C(=O)c2cc(C#CC3CCCCC3)cnc2O[C@@H]1CN(C)S(=O)(=O)c1ccc(F)cc1,.,.,.,.,66*,10,
COc1cc2c(cc1OC)CN(c1ccc(C(F)(F)F)cn1)CC2,5,.,.,.,22,.,
C=CCNC(=O)CC(=O)N/N=C/c1cccc(Br)c1,-10,10,0.9,6,14,.,
CCCSc1cc(NCCOC(C)=O)c([N+](=O)[O-])c2nonc12,7,36,0.6,-4,24,.,
Cc1cc(C)nc(NS(=O)(=O)c2ccccc2)n1,5,11,0.9,3,0,.,
CC(Cc1cccnc1)NC(=O)c1cc(COc2ccc(F)cc2F)on1 (centres undefined),5,.,.,.,-21,.,
O=C(Nc1ccccc1SC(=O)c1ccccc1)c1ccccc1,.,.,.,.,64*,21,
NCCNc1ccc(C(=O)N2c3ccccc3Sc3ccccc32)cc1[N+](=O)[O-],6,.,.,.,69*,92*,Diaph ctr 10uM=17;Diaph ctr 30uM=14
CCN1/C(=C/C(=O)c2ccco2)Sc2ccccc21,3,-14,1.1,13,77*,34,
COc1cccc(C(=O)Oc2ccc3ccc(O)cc3c2)c1,4,.,.,.,19,.,
CC(C)=CCOc1c2ccoc2cc2oc(=O)ccc12,2,21,0.8,15,72*,31,
Cc1ccc(C)c(S(=O)(=O)N2CCN(C(=O)CNC(=O)c3sc4ccccc4c3Cl)CC2)c1,-2,.,.,.,3,.,
SMILES,HKDC1 inhibitor,Diaph inh CS,Diaph act CS,G6PDH CS,PfG6PD inh,PfG6PD confirm,others
COc1ccc(-n2c(C)nn(CCOc3ccccc3)c2=O)cc1,-1,0,1,-1,-9,.,
Cc1cc(C)c2nc(NNC(=O)c3ccc(S(=O)(=O)N4CCc5ccccc5C4)cc3)sc2c1,-24,7,0.9,8,-19,.,
Cc1cc(C)c2c(=O)n(CC(=O)Nc3cccc(Cl)c3C)sc2n1,-1,.,.,.,106*,85*,Diaph ctr 10uM=-13;Diaph ctr 30uM=-4
COc1ccc(NC(=O)C2Cc3ccccc3CN2C(=O)c2ccccc2)cn1 (centres undefined),1,12,0.9,-7,61*,48,
Cc1cccc(C(=O)Nc2nnc(S(=O)(=O)N3CCC(C)CC3)s2)c1,1,.,.,.,70*,23,
Oc1ccc(-c2cn3c(n2)SCC3)cc1O,5,52*,0.5,24,63*,89*,Diaph ctr 10uM=21;Diaph ctr 30uM=19
CC(=O)c1ccc2c(c1)C1C=CCC1C(c1ccncc1)N2 (centres undefined),11,20,0.8,7,33,.,
CCOC(=O)c1ccc(-n2c(N)c(C(=O)NCC3CCCO3)sc2=S)cc1 (centres undefined),-2,15,0.8,10,74*,53*,Diaph ctr 10uM=11;Diaph ctr 30uM=12
Cc1ccc(/C=N/n2c(-c3ccccc3)n[nH]c2=S)cc1,-3,.,.,.,17,.,
CCSc1nnc(NC(=O)c2ccc(Br)s2)s1,-2,8,0.9,2,102*,64*,Diaph ctr 10uM=70*;Diaph ctr 30uM=61*
CC(C)(C)c1ccc(C(=O)Nc2cccc([N+](=O)[O-])c2)cc1,5,5,1,-6,74*,-1,
CCc1cc(=O)oc2cc(OCC=C(C)C)ccc12,-3,13,0.9,5,-1,.,
Cc1ccccc1-n1c(N)c(C(=O)Nc2ccc(F)cc2)sc1=S,-2,4,1,7,34,.,
COc1ccc(-c2oc3ccccc3c2C(=O)OCc2ccc(O)cc2)cc1,3,.,.,.,2,.,
Cc1cccn2c(=O)c3cc(C(=O)NC4CCCC4)c(=N)n(Cc4ccc(F)cc4)c3nc12,2,.,.,.,64*,-10,
O=C(NCCn1cc(SCc2ccccc2)c2ccccc21)c1c(F)cccc1F,-2,20,0.8,21,64*,-20,
O=C(Nc1nnc(CSCc2ccccc2F)s1)c1cccc([N+](=O)[O-])c1,-1,28,0.7,-7,61*,43,
Cc1ccc(-c2csc(NC(=O)c3ccccc3F)c2C(=O)O)cc1,14,.,.,.,73*,51*,Diaph ctr 10uM=36;Diaph ctr 30uM=40
[O-]/[N+](=C/c1ccc(F)cc1)c1ccccc1,-5,13,0.9,3,44,.,
CCOC(=O)c1sc(=S)n(-c2ccc(F)c(F)c2)c1N,-10,-4,1,0,50,.,
Oc1cc(CNCc2ccccc2)c(O)cc1CNCc1ccccc1,27,.,.,.,70*,49*,Diaph ctr 10uM=-6;Diaph ctr 30uM=-1

# Bioassay records (PubChem)
